Reference: ChEMBL document CHEMBL3421605, “Structure-activity relationship studies of SEN12333 analogues: determination of the optimal requirements for binding affinities at α7 nAChRs through incorporation of known structural motifs” (Eur J Med Chem, 2015)
pEC50, pKi: −log10 of the molar value.

target: Neuronal acetylcholine receptor; alpha3/beta4 (Rattus norvegicus, UniProt P04757+P12392); experiment: Displacement of [3H]epibatidine from rat alpha3beta4 nAChR transfected in HEK293 cells by liquid scintillation counting; assay type: cell-based; settings: not given
Sequence (P04757 whole entry): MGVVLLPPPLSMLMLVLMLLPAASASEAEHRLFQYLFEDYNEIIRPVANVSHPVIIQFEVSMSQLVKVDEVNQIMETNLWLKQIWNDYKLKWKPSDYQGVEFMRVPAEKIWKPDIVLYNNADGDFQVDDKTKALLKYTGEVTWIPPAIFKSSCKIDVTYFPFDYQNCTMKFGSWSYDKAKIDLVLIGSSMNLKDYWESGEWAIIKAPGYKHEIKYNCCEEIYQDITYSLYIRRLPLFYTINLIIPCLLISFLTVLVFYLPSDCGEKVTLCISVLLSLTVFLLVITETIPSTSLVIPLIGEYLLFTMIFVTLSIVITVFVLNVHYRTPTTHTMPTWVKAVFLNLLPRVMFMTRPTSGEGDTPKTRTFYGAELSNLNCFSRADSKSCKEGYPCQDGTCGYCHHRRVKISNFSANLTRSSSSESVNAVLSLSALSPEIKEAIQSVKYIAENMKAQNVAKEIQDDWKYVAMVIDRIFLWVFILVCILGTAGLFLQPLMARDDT
Sequence (P12392 whole entry): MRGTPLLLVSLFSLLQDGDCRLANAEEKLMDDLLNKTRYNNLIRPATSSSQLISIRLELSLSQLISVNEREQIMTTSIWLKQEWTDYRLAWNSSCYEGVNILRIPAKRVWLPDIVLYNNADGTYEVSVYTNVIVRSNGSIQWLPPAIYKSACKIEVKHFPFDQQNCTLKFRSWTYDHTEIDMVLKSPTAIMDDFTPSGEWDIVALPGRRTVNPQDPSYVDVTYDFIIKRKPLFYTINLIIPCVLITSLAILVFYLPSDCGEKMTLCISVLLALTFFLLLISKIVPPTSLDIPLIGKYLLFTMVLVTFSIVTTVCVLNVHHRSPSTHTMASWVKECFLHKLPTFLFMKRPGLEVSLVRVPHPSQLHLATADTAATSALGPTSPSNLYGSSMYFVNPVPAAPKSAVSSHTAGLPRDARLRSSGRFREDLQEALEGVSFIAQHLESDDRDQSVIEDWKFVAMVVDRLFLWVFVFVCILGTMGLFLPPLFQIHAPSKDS
How it was run: (§1)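 Stably transfected HEK293 cells scraped at >80% confluence into 50 mM Tris·HCl pH 7.4 at 4 °C and spun at 10,000 g. Pellet homogenised and spun at 36,000 g for 10 min at 4 °C, then resuspended. Competition against racemic [3H]epibatidine at ~500 pM (α3β4, α4β2) or ~2 nM (α7). Nonspecific binding with 300 µM nicotine. GF/C filters pretreated with 0.5% PEI. Ki derived.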

Structure (SMILES)	pKi
c1cc2cc(-c3ccc(N4CCOCC4)nn3)ccc2[nH]1	< 5.00
O=C(CCCCN1CCOCC1)Nc1ccc(-c2ccccc2)nn1	< 5.00
CN1CCN(c2ccc(-c3cccnc3)cc2)CC1	< 5.00
CN1CCN(CCCCNC(=O)c2ccc(-c3ccccc3)cc2)CC1	< 4.00
CN1CCN(CCCCC(=O)Nc2cc(-c3ccccc3)[nH]n2)CC1	< 5.00
CN1C[C@@H]2C[C@H]1CN2CCCCNC(=O)c1ccc(-c2ccccc2)cc1	< 5.00
O=C(CCCCN1CCOCC1)Nc1ccc(-c2cccnc2)cc1	< 5.00
O=C(CCCCN1CCOCC1)Nc1ccc(-c2ccc3[nH]ccc3c2)cc1	< 5.00
CN1C[C@@H]2C[C@H]1CN2CCCCNC(=O)c1ccc(-c2cccnc2)cc1	< 5.00
O=C(NCCCCN1CCCCC1)c1ccc(-c2ccccc2)cc1	< 5.00
O=C(NCCCCN1CCCCC1)c1ccc(-c2cccnc2)cc1	< 4.30
O=C(CCCCN1CCOCC1)Nc1cc(-c2ccccc2)[nH]n1	< 5.00
CN1C[C@@H]2C[C@H]1CN2c1ccc(-c2ccccc2)cc1	< 5.00
O=C(CCCCN1CCOCC1)Nc1ccc(-c2ccncc2)cc1	< 5.00
CN1C[C@@H]2C[C@H]1CN2c1ccc(-c2ccccc2)nn1	< 4.30
CN1C[C@@H]2C[C@H]1CN2c1ccc(-c2cccnc2)cc1	< 5.00
CN1C[C@@H]2C[C@H]1CN2CCCCC(=O)Nc1ccc(-c2cccnc2)cc1	< 4.00
CN1CCN(CCCCNC(=O)c2ccc(-c3cccnc3)cc2)CC1	< 5.00

target: T1, Neuronal acetylcholine receptor subunit alpha-7 (Rattus norvegicus, UniProt Q05941); experiment: Displacement of [3H]epibatidine from rat alpha7 nAChR transfected in HEK293 cells by liquid scintillation counting; assay type: cell-based; settings: not given; how it was run: as §1
T1 sequence (Q05941 whole entry): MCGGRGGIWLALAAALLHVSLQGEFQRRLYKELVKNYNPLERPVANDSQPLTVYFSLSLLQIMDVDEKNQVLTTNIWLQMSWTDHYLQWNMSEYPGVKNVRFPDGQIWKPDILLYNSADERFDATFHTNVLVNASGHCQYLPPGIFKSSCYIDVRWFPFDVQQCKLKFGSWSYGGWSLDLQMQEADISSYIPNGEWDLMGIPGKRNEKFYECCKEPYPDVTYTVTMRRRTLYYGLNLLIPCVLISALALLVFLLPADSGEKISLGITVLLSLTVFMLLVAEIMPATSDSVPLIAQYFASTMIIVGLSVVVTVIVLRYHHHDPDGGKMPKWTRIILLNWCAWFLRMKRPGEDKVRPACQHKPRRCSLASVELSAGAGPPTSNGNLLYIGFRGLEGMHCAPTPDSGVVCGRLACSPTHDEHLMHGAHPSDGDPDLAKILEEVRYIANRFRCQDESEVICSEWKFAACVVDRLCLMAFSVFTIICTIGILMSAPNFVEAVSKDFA

Structure (SMILES)	pKi
c1cc2cc(-c3ccc(N4CCOCC4)nn3)ccc2[nH]1	< 5.00
O=C(CCCCN1CCOCC1)Nc1ccc(-c2ccccc2)nn1	< 5.00
CN1CCN(c2ccc(-c3cccnc3)cc2)CC1	5.03
CN1CCN(CCCCNC(=O)c2ccc(-c3ccccc3)cc2)CC1	5.27
CN1CCN(CCCCC(=O)Nc2cc(-c3ccccc3)[nH]n2)CC1	< 5.00
CN1C[C@@H]2C[C@H]1CN2CCCCNC(=O)c1ccc(-c2ccccc2)cc1	5.21
O=C(CCCCN1CCOCC1)Nc1ccc(-c2ccc3[nH]ccc3c2)cc1	6.51
CN1C[C@@H]2C[C@H]1CN2CCCCNC(=O)c1ccc(-c2cccnc2)cc1	< 5.00
O=C(NCCCCN1CCCCC1)c1ccc(-c2ccccc2)cc1	6.39
O=C(NCCCCN1CCCCC1)c1ccc(-c2cccnc2)cc1	5.85
O=C(CCCCN1CCOCC1)Nc1cc(-c2ccccc2)[nH]n1	5.59
CN1C[C@@H]2C[C@H]1CN2c1ccc(-c2ccccc2)cc1	7.47
O=C(CCCCN1CCOCC1)Nc1ccc(-c2ccncc2)cc1	6.46
CN1C[C@@H]2C[C@H]1CN2c1ccc(-c2cccnc2)cc1	6.85
CN1C[C@@H]2C[C@H]1CN2CCCCC(=O)Nc1ccc(-c2cccnc2)cc1	< 5.00
CN1CCN(CCCCNC(=O)c2ccc(-c3cccnc3)cc2)CC1	< 5.00

target: Neuronal acetylcholine receptor subunit alpha-7 (Rattus norvegicus) (UniProt Q05941); experiment: Agonist activity at rat alpha7 nAChR expressed in GH4C1 cells by patch-clamp electrophysiology assay relative to acetylcholine; assay type: cell-based; settings: GH4-C1
Sequence (Q05941 whole entry): as above

Structure (SMILES)	Emax [%]
O=C(CCCCN1CCOCC1)Nc1ccc(-c2cccnc2)cc1	104

target: T1, Neuronal acetylcholine receptor subunit alpha-7; experiment: Agonist activity at rat alpha7 nAChR expressed in GH4C1 cells by patch-clamp electrophysiology assay; assay type: cell-based, GH4-C1; settings: not given

Structure (SMILES)	pEC50
O=C(CCCCN1CCOCC1)Nc1ccc(-c2cccnc2)cc1	4.38

target: T1, Neuronal acetylcholine receptor subunit alpha-7; experiment: Agonist activity at rat alpha7 nAChR expressed in GH4C1 cells by fluorescent calcium assay; assay type: cell-based, GH4-C1; settings: not given
How it was run: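 GH4C1 cells stably expressing rat α7 loaded with Fluo4 Direct dye. Baseline fluorescence read, then compound added, and peak/base ratios taken; >1.00 taken as agonism. Tested at 0.03, 0.1, 0.3, 1, 3 and 10 µM (one compound at 0.001–0.3 µM), n = 3. EC50 from dose–response curves.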

Structure (SMILES)	pEC50
O=C(CCCCN1CCOCC1)Nc1ccc(-c2cccnc2)cc1	6.16
O=C(CCCCN1CCOCC1)Nc1ccc(-c2ccc3[nH]ccc3c2)cc1	6.00
CN1C[C@@H]2C[C@H]1CN2c1ccc(-c2ccccc2)cc1	6.60
O=C(CCCCN1CCOCC1)Nc1ccc(-c2ccncc2)cc1	6.28
CN1C[C@@H]2C[C@H]1CN2c1ccc(-c2cccnc2)cc1	6.90

target: Neuronal acetylcholine receptor; alpha4/beta2 (Rattus norvegicus, UniProt P09483+P12390); experiment: Displacement of [3H]epibatidine from rat alpha4beta2 nAChR transfected in HEK293 cells by liquid scintillation counting; assay type: cell-based; settings: not given; how it was run: as §1
Sequence (P09483 whole entry): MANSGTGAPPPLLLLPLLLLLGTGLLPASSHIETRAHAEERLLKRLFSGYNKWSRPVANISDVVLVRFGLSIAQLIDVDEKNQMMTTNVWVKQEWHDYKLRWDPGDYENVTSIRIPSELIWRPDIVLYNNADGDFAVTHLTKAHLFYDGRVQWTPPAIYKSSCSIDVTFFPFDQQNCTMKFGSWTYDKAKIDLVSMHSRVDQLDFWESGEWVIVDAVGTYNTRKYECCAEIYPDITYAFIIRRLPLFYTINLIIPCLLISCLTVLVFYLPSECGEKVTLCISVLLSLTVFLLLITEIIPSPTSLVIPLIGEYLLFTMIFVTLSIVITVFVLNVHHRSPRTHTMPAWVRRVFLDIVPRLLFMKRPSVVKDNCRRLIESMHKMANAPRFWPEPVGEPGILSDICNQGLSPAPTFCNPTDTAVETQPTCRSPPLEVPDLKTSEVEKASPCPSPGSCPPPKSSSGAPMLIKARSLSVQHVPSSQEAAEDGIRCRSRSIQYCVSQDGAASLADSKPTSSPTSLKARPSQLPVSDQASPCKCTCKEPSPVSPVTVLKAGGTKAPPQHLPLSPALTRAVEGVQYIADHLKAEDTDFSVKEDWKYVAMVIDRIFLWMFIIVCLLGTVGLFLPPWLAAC
Sequence (P12390 whole entry): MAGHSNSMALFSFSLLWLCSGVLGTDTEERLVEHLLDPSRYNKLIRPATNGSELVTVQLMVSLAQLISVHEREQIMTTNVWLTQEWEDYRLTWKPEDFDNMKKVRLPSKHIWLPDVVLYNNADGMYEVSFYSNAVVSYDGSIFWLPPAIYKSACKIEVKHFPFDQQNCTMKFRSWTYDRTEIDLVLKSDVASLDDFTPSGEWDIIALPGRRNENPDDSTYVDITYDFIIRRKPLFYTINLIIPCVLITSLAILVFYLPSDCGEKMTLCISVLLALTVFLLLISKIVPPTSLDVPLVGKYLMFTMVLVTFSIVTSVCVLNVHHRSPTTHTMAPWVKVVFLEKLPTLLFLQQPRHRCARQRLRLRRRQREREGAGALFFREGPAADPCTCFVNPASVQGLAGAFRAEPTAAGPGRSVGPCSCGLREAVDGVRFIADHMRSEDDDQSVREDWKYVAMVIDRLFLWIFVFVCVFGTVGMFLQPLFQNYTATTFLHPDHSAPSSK

Structure (SMILES)	pKi
c1cc2cc(-c3ccc(N4CCOCC4)nn3)ccc2[nH]1	< 5.00
O=C(CCCCN1CCOCC1)Nc1ccc(-c2ccccc2)nn1	< 5.00
CN1CCN(c2ccc(-c3cccnc3)cc2)CC1	< 5.00
CN1CCN(CCCCNC(=O)c2ccc(-c3ccccc3)cc2)CC1	< 5.00
CN1CCN(CCCCC(=O)Nc2cc(-c3ccccc3)[nH]n2)CC1	< 5.00
CN1C[C@@H]2C[C@H]1CN2CCCCNC(=O)c1ccc(-c2ccccc2)cc1	< 5.00
O=C(CCCCN1CCOCC1)Nc1ccc(-c2cccnc2)cc1	< 5.00
O=C(CCCCN1CCOCC1)Nc1ccc(-c2ccc3[nH]ccc3c2)cc1	< 5.00
CN1C[C@@H]2C[C@H]1CN2CCCCNC(=O)c1ccc(-c2cccnc2)cc1	< 5.00
O=C(NCCCCN1CCCCC1)c1ccc(-c2ccccc2)cc1	< 5.00
O=C(NCCCCN1CCCCC1)c1ccc(-c2cccnc2)cc1	< 5.00
O=C(CCCCN1CCOCC1)Nc1cc(-c2ccccc2)[nH]n1	< 5.00
CN1C[C@@H]2C[C@H]1CN2c1ccc(-c2ccccc2)cc1	< 5.00
O=C(CCCCN1CCOCC1)Nc1ccc(-c2ccncc2)cc1	< 5.00
CN1C[C@@H]2C[C@H]1CN2c1ccc(-c2cccnc2)cc1	< 5.00
CN1C[C@@H]2C[C@H]1CN2CCCCC(=O)Nc1ccc(-c2cccnc2)cc1	< 5.00
CN1CCN(CCCCNC(=O)c2ccc(-c3cccnc3)cc2)CC1	< 5.00
